# Results gathered from unrelated publications.
# Lines come from different studies, so protocols differ.
# Target: Myosin light chain kinase 2, skeletal/cardiac muscle (MYLK2, Homo sapiens, UniProt Q9H1R3)
SMILES,assay,conditions,measurement,result
Nc1ncc(-c2nc(N3CCOCC3)nc(N3CCOCC3)n2)c(C(F)F)n1,"binding, competition with immobilised ligand",10 µM,remaining binding,92%
CC(C)(C)c1cc(C=C(C#N)C#N)cc(Br)c1O,"enzyme activity, inhibitor",0.5 µM,remaining activity,99.3%
Cn1cncc1[C@@](O)(COc1ccc(C#N)cc1-c1ccc(OC(F)(F)F)cc1)c1ccc(C#N)cc1,"cell-free assay, competition with immobilised ligand",1 µM,remaining binding,100%
Cn1cc(-c2cccc(N3CCc4c(sc5c4CC(C)(C)C5)C3=O)c2CO)cc(Nc2ccncn2)c1=O,"enzyme activity, inhibitor",1 µM,inhibition,14%
COc1cc(Nc2ncc(F)c(Nc3ccc4c(n3)NC(=O)C(C)(C)O4)n2)cc(OC)c1OC,"binding, competition with immobilised ligand",10 µM,inhibition,58%
COc1ncccc1-c1cnn2ccc(N3CCN(C(=O)OC(C)C)CC3)nc12,"binding, competition with immobilised ligand",1 µM,remaining binding,89%
Cc1nn(C)cc1-c1nc2c(N3CCN(Cc4ccc(Cl)cc4)CC3)c(Cl)cnc2[nH]1,"binding, competition with immobilised ligand",1 µM,remaining binding,61%
Cn1cc(-c2cc(F)cc(N3CCn4c(cc5c4CCCC5)C3=O)c2CO)cc(Nc2ccc(N3CCN(C4COC4)CC3)cn2)c1=O,"enzyme activity, inhibitor",0.1 µM,inhibition,17%
O=c1[nH]c2ccccc2n1C1CCN(Cc2ccc(-c3[nH]c4cc5ncnc5cc4nc3-c3ccccc3)cc2)CC1,cell-free assay,0.5 µM,remaining signal,103%
